Experimental findings from ChEMBL document CHEMBL4725389, “Novel Blocker of Onco SK3 Channels Derived from Scorpion Toxin Tamapin and Active against Migration of Cancer Cells” (ACS Med Chem Lett, 2020) are described below.

By inhibition is commonly meant the drop in the measured response relative to a control, in per cent. The term EC50 denotes the concentration giving half of the maximal effect.

Assay [1] addresses Small conductance calcium-activated potassium channel protein 2 (Rattus norvegicus) (UniProt P70604). Description: Inhibition of recombinant rat SK2 expressed in HEK293 cells at 10 nM and holding potential at 0 mV and ramp voltage from -100 to 100 mV by whole cell patch clamp method relative to control. The format is cell-based.
The target of assay [2] is T1, Small conductance calcium-activated potassium channel protein 3 (Homo sapiens, UniProt Q9UGI6). Put plainly: Inhibition of recombinant human SK3 expressed in HEK293T cells at 10 nM and holding potential at 0 mV and ramp voltage from -100 to 100 mV by whole cell patch clamp method relative to control. In kind it is cell-based. Particulars: HEK-293T. (In patch-clamp work, channel activity is measured electrically.)

Assay [3] addresses T1, Small conductance calcium-activated potassium channel protein 3. Put plainly: Inhibition of recombinant human SK3 expressed in HEK293T cells assessed as ratio of amplitude of outward current blocked in presence and absence of compound at 1 nM and holding potential at 0 mV and ramp voltage from -100 to 100 mV by whole cell patch clamp method relative to control. In kind it is cell-based. In a few lines:
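Whole-cell patch clamp on HEK293T cells expressing recombinant human SK3, pCa 6. Ramp from −100 to 100 mV over 500 ms, holding at 0 mV; currents analysed at 0 mV. Peptide at 1 nM, then 100 nM apamin to block residual SKCa current. Inhibition = ratio of outward current amplitude blocked at 1 nM to amplitude without compound.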

The target is the same in assay [4]. Put plainly: Inhibition of recombinant human SK3 expressed in HEK293T cells assessed as reduction in channel current with holding potential 0 mV and ramp voltage from -100 to 100 mV by whole cell patch clamp method. The format is cell-based, HEK-293T. A digest of the protocol: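 HEK293T stably expressing recombinant human SK3, whole-cell recording at pCa 6. Ramp −100 to 100 mV, 500 ms, from 0 mV holding; current at 0 mV taken as SKCa-only. Concentration–response curves fitted for EC50 (means ± SEM, n = 3–8).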

Assay [5] has the same target. Description: Inhibition of SK3-dependent cell migration in human MDA-MB-435 cells assessed as ratio of total cells migrating by matrigel invasion method relative to control. In kind it is cell-based.
Assay [6] deals with MDA-MB-435. Description: Inhibition of cell migration in human MDA-MB-435 cells expressing SK3 by matrigel invasion method relative to control.
The subject of assay [7] is MDA-MB-435. Description: Inhibition of cell migration in human MDA-MB-435 cells transfected with lentivrus-encoding shRNA against SK3 by matrigel invasion method relative to control. The format is functional. A digest of the protocol: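 MDA-MB-435s cells lacking SK3 expression were exposed to peptides at 100 nM. Migration is given as migrating cells with peptide divided by migrating cells under control conditions (means ± SEM, N = 4, n = 12). Groups were compared by Kruskal–Wallis with post hoc tests.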

Structures are written as SMILES. Calls of active or inactive are those of the source. The rule behind the calls is not given here. Positions of bridges follow the written chain, without caps; N, C: chain ends. Residues, ends and D or L forms follow the SMILES beside them.

T1 sequence (Q9UGI6 whole entry): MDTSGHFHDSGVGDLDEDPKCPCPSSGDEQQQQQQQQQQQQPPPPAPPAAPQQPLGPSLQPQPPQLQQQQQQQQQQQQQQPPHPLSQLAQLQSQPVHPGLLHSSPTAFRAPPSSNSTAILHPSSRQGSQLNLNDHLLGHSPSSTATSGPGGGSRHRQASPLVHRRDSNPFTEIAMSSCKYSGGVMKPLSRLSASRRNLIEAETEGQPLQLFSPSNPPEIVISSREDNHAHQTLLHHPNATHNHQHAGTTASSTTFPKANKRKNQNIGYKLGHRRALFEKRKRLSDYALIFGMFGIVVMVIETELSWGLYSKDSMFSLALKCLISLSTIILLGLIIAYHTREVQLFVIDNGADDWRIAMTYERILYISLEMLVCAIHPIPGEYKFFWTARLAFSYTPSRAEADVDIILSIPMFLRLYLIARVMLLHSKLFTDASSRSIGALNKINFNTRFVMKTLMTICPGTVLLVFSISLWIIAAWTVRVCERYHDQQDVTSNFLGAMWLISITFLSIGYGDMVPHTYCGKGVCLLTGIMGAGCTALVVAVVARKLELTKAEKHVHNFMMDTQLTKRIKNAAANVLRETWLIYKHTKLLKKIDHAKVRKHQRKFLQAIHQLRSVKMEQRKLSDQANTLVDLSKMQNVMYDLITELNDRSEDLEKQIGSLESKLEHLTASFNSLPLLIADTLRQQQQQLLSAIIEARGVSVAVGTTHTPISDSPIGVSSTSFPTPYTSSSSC
Sequence of Small conductance calcium-activated potassium channel protein 2 (Rattus norvegicus) (P70604 whole entry): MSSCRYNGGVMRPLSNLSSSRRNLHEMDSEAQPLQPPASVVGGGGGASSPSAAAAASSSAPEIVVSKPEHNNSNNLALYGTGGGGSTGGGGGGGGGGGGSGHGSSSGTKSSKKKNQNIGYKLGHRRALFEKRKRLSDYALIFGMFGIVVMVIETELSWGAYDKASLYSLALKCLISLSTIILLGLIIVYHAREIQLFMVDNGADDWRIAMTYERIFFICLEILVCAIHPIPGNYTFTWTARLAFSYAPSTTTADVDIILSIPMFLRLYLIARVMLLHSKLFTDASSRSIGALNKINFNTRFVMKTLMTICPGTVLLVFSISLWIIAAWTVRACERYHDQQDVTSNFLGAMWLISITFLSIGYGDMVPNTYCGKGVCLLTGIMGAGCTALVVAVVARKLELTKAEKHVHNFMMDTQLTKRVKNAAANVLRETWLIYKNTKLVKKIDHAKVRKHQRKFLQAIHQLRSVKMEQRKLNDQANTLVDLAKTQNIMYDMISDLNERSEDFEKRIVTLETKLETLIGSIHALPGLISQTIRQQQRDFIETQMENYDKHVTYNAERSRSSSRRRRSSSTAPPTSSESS

With `CC[C@H](C)[C@@H]1NC(=O)[C@@H]2CSSC[C@H](NC(=O)[C@H](Cc3ccccc3)NC(=O)[C@H](C)N)C(=O)N[C@@H](CC(N)=O)C(=O)N[C@@H](CC(C)C)C(=O)N[C@@H](CCCNC(=N)N)C(=O)N[C@@H](CCCNC(=N)N)C(=O)N[C@H]3CSSC[C@H](NC(=O)[C@H](CCCCN)NC(=O)[C@H](CCC(=O)O)NC(=O)CNC1=O)C(=O)N[C@@H](CCC(=O)O)C(=O)N[C@H](C(=O)N[C@H](C(=O)N1CCC[C@H]1C(=O)N[C@@H](Cc1ccc(O)cc1)C(=O)O)C(C)C)CSSC[C@H](NC(=O)[C@H](CO)NC(=O)[C@H](CC(C)C)NC(=O)[C@H](CCC(=O)O)NC3=O)C(=O)N[C@@H](CCCNC(=N)N)C(=O)N[C@@H](CO)C(=O)N[C@@H](CC(C)C)C(=O)NCC(=O)N[C@@H](CC(C)C)C(=O)N[C@@H](CC(C)C)C(=O)NCC(=O)N[C@@H](CCCCN)C(=O)N2` (H-AFCNLRRCELSCRSLGLLGKCIGEKCECVPY-OH; disulfide 3-21, 8-26, 12-28), the inhibition in assay [1] is 40%; in assay [2] it was over 85%; in assay [3] it was 73%; in assay [5] (concentration not given here) it was 76.5%. For the same compound, the EC50 in assay [4] was 0.38 nM. Also, in the assay on MDA-MB-435 [6], the “inhibition (INH)” value turned out to be 45.9%.

`CC[C@H](C)[C@@H]1NC(=O)[C@@H]2CSSC[C@H](NC(=O)[C@H](Cc3ccccc3)NC(=O)[C@H](C)N)C(=O)N[C@@H](CC(N)=O)C(=O)N[C@@H](CC(C)C)C(=O)N[C@@H](CCCNC(=N)N)C(=O)N[C@@H](CCCNC(=N)N)C(=O)N[C@H]3CSSC[C@H](NC(=O)[C@H](CCC(=O)O)NC(=O)[C@H](CCC(=O)O)NC(=O)CNC1=O)C(=O)N[C@@H](CCCCN)C(=O)N[C@H](C(=O)N[C@H](C(=O)N1CCC[C@H]1C(=O)N[C@@H](Cc1ccc(O)cc1)C(=O)O)C(C)C)CSSC[C@H](NC(=O)[C@H](CO)NC(=O)[C@H](CC(C)C)NC(=O)[C@H](CCC(=O)O)NC3=O)C(=O)N[C@@H](CCCNC(=N)N)C(=O)N[C@@H](CO)C(=O)N[C@@H](CC(C)C)C(=O)NCC(=O)N[C@@H](CC(C)C)C(=O)N[C@@H](CC(C)C)C(=O)NCC(=O)N[C@@H](CCCCN)C(=O)N2` (H-AFCNLRRCELSCRSLGLLGKCIGEECKCVPY-OH; disulfide 3-21, 8-26, 12-28): the inhibition is over 85% in assay [1], 40% in assay [2] and 25% in assay [3]. In addition, the EC50 in assay [4] was 2.6 nM. Also, the inhibition result (in the assay on MDA-MB-435 [7]; in assay [5]) was “inactive” throughout.
